Series [1] can be described thus: Acute toxicity in ICR mouse assessed as survival rate at 200 mg/kg, ip administered for 14 days relative to control. In kind it is organism-based. The note with it: in vivo.
The target in series [2] is Glycogen synthase kinase-3 beta (Homo sapiens) (UniProt P49841). The series can be described thus: Inhibition of TGF-beta1-induced GSK-3beta phosphorylation in human HCT116 cells after 48 hrs by Western blot analysis. In kind it is cell-based. In a few lines:
(§1)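 HCT-116 cells treated with or without TGF-β1 (10 ng/mL) for 48 h, with or without test agent. Lysates (20 μg/lane) run on 7.5% SDS-PAGE and transferred to PVDF. Probed for p-Akt (Ser473), Akt, p-GSK-3β (S9), GSK-3β, E-cadherin, MMP-9 and β-actin, detected by ECL. Densitometry relative to β-actin or total protein. Three independent experiments.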

In series [3] the test system is Mus musculus. The series can be described thus: Toxicity in BALB/c nude mouse xenografted with human HCT116 cells assessed as abnormality in lung at 2.5 to 5 mg/kg, ip administered for 21 consecutive days. In kind it is organism-based. The note with it: in vivo. The method, boiled down: (§2)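 Male BALB/c nude mice (3−5 weeks) inoculated sc with 1 × 10^7 HCT-116 cells; at tumour volume about 75 mm3 randomized (n = 8 per group) and dosed ip daily at 2.5 or 5 mg/kg for 21 consecutive days. Body weights monitored; liver, kidney, lung and heart inspected for size and morphology at sacrifice.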
Background: A xenograft is tissue or cells of one species grown in another, often human tumour cells in immunodeficient mice.

Series [4] deals with HCT-116. The series can be described thus: Inhibition of TGF-beta1-induced decrease in expression levels of E-cadherin protein in human HCT116 cells after 48 hrs by Western blot analysis. Type of series: functional, cell-based. In a few lines:
as §1
(In general: A western blot detects proteins with antibodies after separation by electrophoresis.)

Series [5] deals with Mus musculus. The series can be described thus: Hepatotoxicity in BALB/c nude mouse xenografted with human HCT116 cells at 2.5 to 5 mg/kg, ip administered for 21 consecutive days. Type of series: toxicity, organism-based. The note with it: in vivo. The method, boiled down: as §2
The subject of series [6] is HCT-116. The series can be described thus: Induction of ROS accumulation in human HCT116 cells up to 3 hrs in presence of GSH by DCFH-DA staining-based fluorescence spectrometric analysis. Type of series: functional, cell-based.
Series [7] concerns the target T1, Catenin beta-1 (Homo sapiens) (UniProt P35222).
T1 sequence (whole entry): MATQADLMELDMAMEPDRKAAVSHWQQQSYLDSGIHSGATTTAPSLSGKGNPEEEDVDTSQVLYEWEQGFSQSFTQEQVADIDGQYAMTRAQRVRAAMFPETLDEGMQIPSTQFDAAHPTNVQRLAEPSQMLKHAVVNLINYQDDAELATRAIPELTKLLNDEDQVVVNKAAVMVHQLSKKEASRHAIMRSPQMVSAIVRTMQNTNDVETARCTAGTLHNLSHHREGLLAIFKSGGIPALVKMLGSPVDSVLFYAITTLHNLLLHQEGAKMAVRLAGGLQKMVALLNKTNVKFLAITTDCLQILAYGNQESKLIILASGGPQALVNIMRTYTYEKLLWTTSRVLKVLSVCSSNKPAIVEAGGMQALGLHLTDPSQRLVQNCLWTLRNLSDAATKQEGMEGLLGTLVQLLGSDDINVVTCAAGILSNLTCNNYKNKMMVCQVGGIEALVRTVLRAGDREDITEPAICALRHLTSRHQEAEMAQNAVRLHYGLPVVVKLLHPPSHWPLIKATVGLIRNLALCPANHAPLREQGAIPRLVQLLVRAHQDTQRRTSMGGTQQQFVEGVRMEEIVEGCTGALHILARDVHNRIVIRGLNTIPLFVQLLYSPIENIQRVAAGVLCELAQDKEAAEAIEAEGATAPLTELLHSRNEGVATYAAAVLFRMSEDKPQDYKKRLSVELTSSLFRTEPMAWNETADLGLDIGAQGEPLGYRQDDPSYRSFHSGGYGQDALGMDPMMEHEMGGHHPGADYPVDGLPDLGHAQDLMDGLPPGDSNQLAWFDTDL
The series can be described thus: Inhibition of TGF-beta1-regulated increase in nuclear beta-catenin in human HCT116 cells at 2 to 50 nM after 48 hrs by Western blot analysis. In kind it is cell-based. In a few lines: (§3)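 Cytoplasmic and nuclear β-catenin were measured by Western blot in HCT-116 cells given TGF-β1 (10 ng/mL) for 48 h, with or without compound, against 0.1% DMSO vehicle. Lysates (20 μg/lane) were run on 7.5% gels and transferred to PVDF, with Lamin A among the antibodies used. Blots were read by ECL and densitometry, n = 3 independent experiments.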

Series [8] deals with HCT-116. The series can be described thus: Antimetastatic activity against human HCT116 cells xenografted in BALB/c nude mouse model assessed as reduction in lung metastatic nodules at 2 to 4 mg/kg, ip administered thrice a week for 6 consecutive weeks by H and E staining-based assay. In kind it is functional, organism-based. The method, boiled down: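 BALB/c nude mice received HCT-116 cells into the tail vein, then were randomized and dosed intraperitoneally (1, 2 or 4 mg/kg) three times weekly. Body weight recorded weekly. Lungs sectioned (4 μm), H&E stained, and nodule number and area scored blinded in three sections per mouse. Nodule counts n = 4–6 per group.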

Series [9] relates to Mus musculus. The series can be described thus: Acute toxicity in ICR mouse assessed as mortality at 50 mg/kg, ip administered for 14 days. In kind it is organism-based. The note with it: in vivo, 336 h.
The test system of series [10] is HCT-116. The series can be described thus: Antiproliferative activity against human HCT116 cells at […] pretreated with GSH for 1 hr measured after 72 hrs by MTT assay relative to control. Type of series: functional. (In general: Tetrazolium dyes change colour on reduction, which living cells bring about.)
Series [11] deals with HCT-116. The series can be described thus: Antiproliferative activity against human HCT116 cells at […] after 72 hrs by MTT assay relative to control. The note with it: HCT-116, 72 h. In kind it is functional.
Series [12] in a line: Thiol reactivity in DMSO assessed as methyl 2-(3-chloro-2-oxo-1-(3-(3,5,6-trimethylpyrazin-2-yl)acryloyl)piperidin-4-ylthio)acetate formation at 5 mg up to 8 hrs in presence of methyl thioglycolate by 1H NMR analysis.
Series [13] concerns HCT-116. The series can be described thus: Antitumor activity against human HCT116 cells xenografted in BALB/c nude mouse assessed as reduction in tumor volume at 2.5 to 5 mg/kg, ip administered daily for 21 consecutive days. Type of series: functional, organism-based. In a few lines:
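Male BALB/c nude mice, 3–5 weeks old, inoculated subcutaneously with 1 × 10^7 HCT-116 cells. At about 75 mm³ tumor volume, randomized (n = 8/group) and dosed intraperitoneally daily. Volume by caliper as d² × D/2. At the end, tumors excised and weighed; inhibition = (Wcontrol − Wtreated)/Wcontrol × 100%.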

The target in series [14] is T1, Catenin beta-1 (Homo sapiens). The series can be described thus: Inhibition of TGF-beta1-regulated decrease in cytoplasmic beta-catenin in human HCT116 cells at 50 nM after 48 hrs by Western blot analysis. In kind it is cell-based. The method, boiled down: as §3
Series [15] deals with HCT-116. The series can be described thus: Inhibition of TGF-beta1-induced increase in expression levels of twist protein in human HCT116 cells at 50 nM after 48 hrs by Western blot analysis. Type of series: functional, cell-based. In a few lines: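 HCT-116 cells (1 × 10^6/well, plated overnight) were exposed to TGF-β1 (10 ng/mL) for 48 h, with or without test compound; vehicle was 0.1% DMSO. Lysates (20 μg/lane) were run on 7.5% SDS-PAGE and blotted to PVDF, with primary antibody overnight at 4 °C and HRP/ECL detection. Band densities were normalised to β-actin across three independent experiments.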

Series [16] relates to HCT-116. The series can be described thus: Antiinvasive activity in human HCT116 cells assessed as inhibition of TGF-beta1-induced cell invasion at 50 nM after 48 hrs by crystal violet staining-based assay. Type of series: functional. The method, boiled down: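 Transwell invasion. HCT-116 cells (2.5 × 10^5/well) seeded on matrigel-coated chambers, with TGF-β1 (10 ng/mL) and test agents (2, 10, 50 nM) in the lower chamber for 48 h. Invaded cells stained with crystal violet and counted. Three independent experiments.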

Each structure is given as a SMILES string. Active and inactive are the calls of the source. No cut-off for these calls is given here.

Results on 2 compounds are retold here after ChEMBL document CHEMBL4033788, “Novel Ligustrazine-Based Analogs of Piperlongumine Potently Suppress Proliferation and Metastasis of Colorectal Cancer Cells in Vitro and in Vivo” (J Med Chem, 2018).

Chain of Glycogen synthase kinase-3 beta (Homo sapiens) (P49841 whole entry, looked up): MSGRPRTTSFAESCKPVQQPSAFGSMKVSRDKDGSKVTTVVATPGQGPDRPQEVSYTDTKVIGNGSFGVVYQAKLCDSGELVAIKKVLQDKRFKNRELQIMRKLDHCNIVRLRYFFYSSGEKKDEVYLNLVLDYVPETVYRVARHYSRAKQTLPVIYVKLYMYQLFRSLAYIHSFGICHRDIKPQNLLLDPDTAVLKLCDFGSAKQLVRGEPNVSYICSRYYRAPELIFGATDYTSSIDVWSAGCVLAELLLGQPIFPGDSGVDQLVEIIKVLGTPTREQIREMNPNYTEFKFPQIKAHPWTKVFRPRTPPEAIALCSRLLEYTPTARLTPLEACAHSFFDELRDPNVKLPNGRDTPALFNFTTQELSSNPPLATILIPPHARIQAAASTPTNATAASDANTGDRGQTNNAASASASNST

Regarding `Cc1nc(C)c(/C=C/C(=O)N2CCC=C(Cl)C2=O)nc1C`, the survival at 336 h in [1] came to 30%. For the same compound, the inhibition entry in series [2] and in series [4] was “Dose-dependent effect” each time. The Activity entry in series [3], in series [5] and in series [9] was “Non-Toxic” throughout. Also, the result in series [6] was inactive. For the same compound, the inhibition (usually the percentage by which the read-out fell short of the control) in series [7] was “Active”. In addition, the result in series [8] and in series [13] was Active. For the same compound, the inhibition at […] in series [10] stood at 36.1%; in [11], 82.9%. Further, in series [12], the Drug metabolism result is “Metabolite detected”.

For `COc1cc(/C=C/C(=O)N2CCC=CC2=O)cc(OC)c1OC` [PIPLARTINE], the inhibition result in series [14] and in series [15] was “Active” in each case. Further, the outcome in series [16] was Active.
